Converted amounts (≈) assume the structure as drawn.
Columns and labels:
[1] = Antagonist activity to dog NKCC1 transporter expressed in MDCK cells assessed as inhibition of Cl- free medium-stimulated Rb+ influx at 100 uM after 45 mins by atomic absorption spectroscopy; format: functional, Canis lupus familiaris; conditions: Canis lupus familiaris, MDCK, 0.75 h
Summary of the method: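 MDCK cells express endogenous canine NKCC1. NKCC1 is activated by incubating the cells for 2 h in Cl−-free medium. Rb+ influx is then stimulated for 45 min by adding 20 mM RbCl to the extracellular solution. Intracellular Rb+ is quantified by atomic absorption spectroscopy, and results are given as percent inhibition.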

[2] = target: T1, Solute carrier family 12 member 5 (Rattus norvegicus, UniProt Q63633); experiment: Antagonist activity of rat KCC2 transporter expressed in human SK-Hep cells assessed as inhibition of N-ethylmaleimide-mediated Rb+ influx after 10 mins by atomic absorption spectroscopy; format: functional, cell-based
T1 sequence (Q63633 whole entry): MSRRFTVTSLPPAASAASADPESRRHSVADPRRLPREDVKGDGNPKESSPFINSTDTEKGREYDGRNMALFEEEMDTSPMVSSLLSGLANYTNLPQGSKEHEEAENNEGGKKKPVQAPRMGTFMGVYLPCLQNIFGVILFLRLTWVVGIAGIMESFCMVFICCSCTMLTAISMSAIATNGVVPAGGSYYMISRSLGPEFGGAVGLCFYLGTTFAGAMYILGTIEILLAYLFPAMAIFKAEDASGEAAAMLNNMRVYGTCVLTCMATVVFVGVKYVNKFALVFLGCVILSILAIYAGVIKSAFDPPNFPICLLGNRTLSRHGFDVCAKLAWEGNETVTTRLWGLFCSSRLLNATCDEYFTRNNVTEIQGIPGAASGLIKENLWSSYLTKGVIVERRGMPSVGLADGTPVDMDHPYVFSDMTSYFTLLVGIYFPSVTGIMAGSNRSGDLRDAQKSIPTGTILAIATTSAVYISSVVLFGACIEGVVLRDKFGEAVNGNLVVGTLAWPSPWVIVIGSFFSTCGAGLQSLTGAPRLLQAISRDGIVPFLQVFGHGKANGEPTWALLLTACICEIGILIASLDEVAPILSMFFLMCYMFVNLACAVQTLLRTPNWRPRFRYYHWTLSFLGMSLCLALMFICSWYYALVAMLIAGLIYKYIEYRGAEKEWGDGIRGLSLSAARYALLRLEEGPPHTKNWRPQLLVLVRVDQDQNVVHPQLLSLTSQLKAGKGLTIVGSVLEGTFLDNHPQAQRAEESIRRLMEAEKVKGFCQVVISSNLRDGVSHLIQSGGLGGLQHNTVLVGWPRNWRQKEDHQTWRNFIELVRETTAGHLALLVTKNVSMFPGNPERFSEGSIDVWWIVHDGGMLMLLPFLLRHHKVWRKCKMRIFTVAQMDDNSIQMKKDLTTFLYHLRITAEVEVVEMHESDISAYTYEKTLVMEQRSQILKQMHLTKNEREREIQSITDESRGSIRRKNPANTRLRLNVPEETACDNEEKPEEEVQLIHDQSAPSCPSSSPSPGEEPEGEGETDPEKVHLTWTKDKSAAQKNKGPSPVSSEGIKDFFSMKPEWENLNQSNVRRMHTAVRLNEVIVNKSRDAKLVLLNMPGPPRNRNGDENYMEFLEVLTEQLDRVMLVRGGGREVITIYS
Summary of the method: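 Rat KCC2 stably expressed in a selected clone. The co-transporter is activated with N-ethylmaleimide in the presence of the test compound, and Rb+ influx is started by adding 5 mM RbCl to the extracellular medium. Influx is stopped after 10 min by repeated washes. Intracellular Rb+ is measured by atomic absorption spectroscopy, and IC50 is reported.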

[3] = Intrinsic clearance in rat hepatocytes assessed per 10^6 cells
[4] = Intrinsic clearance in rat microsomes assessed per mg of protein; format: ADME, Microsome
[5] = Aqueous solubility in PBS buffer at pH 7.4; format: physicochemical
[6] = Oral bioavailability in Wistar rat at 6 mg/kg; format: ADME, organism-based; conditions: in vivo
Summary of the method: (§1)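 Male Wistar rats are dosed at 1 mg/kg iv for half-life and clearance, and at 6 mg/kg po for AUC, Cmax and oral bioavailability.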

[7] = Cmax in Wistar rat at 6 mg/kg, po; format: ADME, organism-based; design: dose 6 mg/kg, route oral; conditions: in vivo; summary of the method: as §1
CYP3A4 = CYP3A4 (Homo sapiens, UniProt P08684); experiment: Inhibition of human CYP3A4 at 50 uM; format: ADME
CYP3A4, sequence (P08684 whole entry): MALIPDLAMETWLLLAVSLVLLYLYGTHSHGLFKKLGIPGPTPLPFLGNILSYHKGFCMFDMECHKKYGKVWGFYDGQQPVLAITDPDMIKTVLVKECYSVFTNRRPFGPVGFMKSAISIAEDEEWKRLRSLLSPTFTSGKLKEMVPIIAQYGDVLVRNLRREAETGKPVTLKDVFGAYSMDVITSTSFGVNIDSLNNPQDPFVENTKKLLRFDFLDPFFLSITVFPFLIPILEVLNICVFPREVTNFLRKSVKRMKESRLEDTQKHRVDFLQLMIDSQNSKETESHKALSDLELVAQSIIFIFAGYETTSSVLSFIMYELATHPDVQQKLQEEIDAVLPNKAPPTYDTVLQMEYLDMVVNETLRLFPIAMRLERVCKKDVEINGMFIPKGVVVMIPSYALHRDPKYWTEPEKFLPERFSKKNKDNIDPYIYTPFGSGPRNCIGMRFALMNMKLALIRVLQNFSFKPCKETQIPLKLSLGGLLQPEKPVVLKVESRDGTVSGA

[8] = AUC in Wistar rat at 6 mg/kg, po; format: ADME, organism-based; design: dose 6 mg/kg, route oral; conditions: plasma; summary of the method: as §1
[9] = Drug level in NMRI mouse brain at 43.3 mg/kg, ip after 5 mins; format: ADME, organism-based; design: dose 43.3 mg/kg, route intraperitoneal; conditions: read-out: Drug uptake
Summary of the method: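 NMRI mice are dosed ip at 43.3 mg/kg. Plasma and brain exposure are determined 5 min after dosing, and free brain concentration is reported.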

CYP2D6 = CYP2D6 (Homo sapiens, UniProt P10635); experiment: Inhibition of human CYP2D6 at 50 uM; format: ADME
CYP2D6, sequence (P10635 whole entry): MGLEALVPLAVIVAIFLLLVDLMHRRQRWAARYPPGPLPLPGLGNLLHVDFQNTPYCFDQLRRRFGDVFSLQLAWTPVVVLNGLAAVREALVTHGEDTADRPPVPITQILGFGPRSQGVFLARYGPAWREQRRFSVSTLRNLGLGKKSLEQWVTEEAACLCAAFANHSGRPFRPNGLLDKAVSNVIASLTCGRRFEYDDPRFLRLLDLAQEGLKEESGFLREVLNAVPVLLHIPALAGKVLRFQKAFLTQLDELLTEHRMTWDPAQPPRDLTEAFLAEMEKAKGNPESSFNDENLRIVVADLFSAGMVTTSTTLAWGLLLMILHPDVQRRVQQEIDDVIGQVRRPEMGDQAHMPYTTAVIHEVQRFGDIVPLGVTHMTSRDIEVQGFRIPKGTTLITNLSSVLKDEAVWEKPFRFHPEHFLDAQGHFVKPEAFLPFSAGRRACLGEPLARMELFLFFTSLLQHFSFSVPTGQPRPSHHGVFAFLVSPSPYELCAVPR

CYP2C19 = CYP2C19 (Homo sapiens, UniProt P33261); experiment: Inhibition of human CYP2C19 at 50 uM; format: ADME
CYP2C19, sequence (P33261 whole entry): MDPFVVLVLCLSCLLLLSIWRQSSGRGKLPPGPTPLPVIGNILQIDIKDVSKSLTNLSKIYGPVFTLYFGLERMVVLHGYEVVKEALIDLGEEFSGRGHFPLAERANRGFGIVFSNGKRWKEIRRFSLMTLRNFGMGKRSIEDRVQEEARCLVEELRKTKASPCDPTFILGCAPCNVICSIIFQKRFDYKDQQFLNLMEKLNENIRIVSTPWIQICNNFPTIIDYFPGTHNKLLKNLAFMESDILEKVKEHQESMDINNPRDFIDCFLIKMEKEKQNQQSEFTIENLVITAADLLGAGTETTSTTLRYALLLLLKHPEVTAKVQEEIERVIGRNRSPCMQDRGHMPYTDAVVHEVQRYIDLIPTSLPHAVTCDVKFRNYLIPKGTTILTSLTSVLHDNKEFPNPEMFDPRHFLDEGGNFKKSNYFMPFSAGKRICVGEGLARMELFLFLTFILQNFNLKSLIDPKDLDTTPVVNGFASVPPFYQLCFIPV

CYP2C9 = CYP2C9 (Homo sapiens, UniProt P11712); experiment: Inhibition of human CYP2C9 at 50 uM; format: ADME
CYP2C9, sequence (P11712 whole entry): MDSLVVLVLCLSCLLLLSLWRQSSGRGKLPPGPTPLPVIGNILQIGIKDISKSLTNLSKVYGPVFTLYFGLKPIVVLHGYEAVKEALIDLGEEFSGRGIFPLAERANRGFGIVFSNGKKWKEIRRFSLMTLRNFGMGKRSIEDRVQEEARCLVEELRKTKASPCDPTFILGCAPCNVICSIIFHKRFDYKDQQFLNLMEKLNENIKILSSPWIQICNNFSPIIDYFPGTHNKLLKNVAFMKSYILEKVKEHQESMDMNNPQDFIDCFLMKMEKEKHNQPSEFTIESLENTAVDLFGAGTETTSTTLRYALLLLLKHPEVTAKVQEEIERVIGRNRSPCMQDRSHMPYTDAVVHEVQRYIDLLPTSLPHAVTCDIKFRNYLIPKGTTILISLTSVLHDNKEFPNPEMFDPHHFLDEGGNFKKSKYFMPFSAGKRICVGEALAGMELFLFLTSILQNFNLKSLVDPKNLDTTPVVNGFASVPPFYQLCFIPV

[10] = Half life in Wistar rat at 1 mg/kg, iv; format: ADME, organism-based; design: dose 1 mg/kg, route intravenous; conditions: in vivo; summary of the method: as §1
[11] = Clearance in Wistar rat at 1 mg/kg, iv; format: ADME, organism-based; design: dose 1 mg/kg, route intravenous; conditions: in vivo; summary of the method: as §1
[12] = Apparent permeability across human Caco-2 cells; format: ADME, cell-based

NS(=O)(=O)c1cc(C(=O)O)c(NCc2ccco2)cc1Cl [FUROSEMIDE]
inhibition at 100 µM [1]: 100%

CC(=O)N1CCCC1(Cc1ccccc1)C(=O)O (stereo not drawn)
IC50 [2]: > 100 µM

CC(=O)N1CCCC1(Cc1ccccc1C#N)C(=O)OCc1ccccc1 (stereo not drawn)
IC50 [2]: 5 µM

CC(=O)N1CCCC1(Cc1ccccc1)C(=O)OCC1CCCCC1 (stereo not drawn)
IC50 [2]: 63 µM

CC(=O)N1CCCC1(Cc1ccc(C)cc1)C(=O)OCc1ccccc1 (stereo not drawn)
IC50 [2]: 0.79 µM

CC(=O)N1CCCC1(Cc1ccc(Cl)cc1)C(=O)OCc1ccccc1 (stereo not drawn)
IC50 [2]: 0.32 µM

CC(=O)N1CCCC1(Cc1ccccc1)C(=O)NCc1ccccc1 (stereo not drawn)
IC50 [2]: 100 µM

CC(=O)N1CCCC1(Cc1ccccc1)C(=O)OCc1ccc(S(C)(=O)=O)cc1 (stereo not drawn)
IC50 [2]: > 100 µM

CC(=O)N1CCCC1(Cc1ccc(F)c(C(F)(F)F)c1)C(=O)OCc1ccccc1 (stereo not drawn)
hepatocyte CLint [3]: 20 µL/min/1e6 cells | microsomal CLint [4]: 356 µL/min/mg | IC50 [2]: 0.06 µM | inhibition at 100 µM [1]: 24% | solubility [5]: 0.5 µg/mL (≈ 1.18 µM)

CC(=O)N1CCCC1(Cc1cccc(C#N)c1)C(=O)OCc1ccccc1 (stereo not drawn)
IC50 [2]: 0.32 µM

CC(=O)N1CCCC1(CC1CCCCC1)C(=O)OCc1ccccc1 (stereo not drawn)
microsomal CLint [4]: 382 µL/min/mg | IC50 [2]: 1 µM | inhibition at 100 µM [1]: 39% | solubility [5]: 3 µg/mL (≈ 8.73 µM)

CC(=O)N1CCCC1(Cc1ccncc1)C(=O)OCc1ccccc1 (stereo not drawn)
IC50 [2]: 2 µM

CC(=O)N1CCCC1(Cc1cccc(S(C)(=O)=O)c1)C(=O)OCc1ccccc1 (stereo not drawn)
hepatocyte CLint [3]: 24 µL/min/1e6 cells | microsomal CLint [4]: 107 µL/min/mg | IC50 [2]: 0.25 µM | inhibition at 100 µM [1]: 25%

CCC(=O)N1CCCC1(Cc1ccccc1)C(=O)OCc1ccccc1 (stereo not drawn)
IC50 [2]: 1.2 µM

CC(=O)N1CCCC1(Cc1cccc(C(F)(F)F)c1)C(=O)OCc1ccccc1 (stereo not drawn)
IC50 [2]: 0.08 µM

CC(=O)N1CCCC1(Cc1ccccc1)C(=O)N(C)Cc1ccccc1 (stereo not drawn)
IC50 [2]: 32 µM

CC(=O)N1CCCC1(Cc1ccsc1)C(=O)OCc1ccccc1 (stereo not drawn)
IC50 [2]: 0.79 µM

CC(=O)N1CCCC1(Cc1ccc(C#N)cc1)C(=O)OCc1ccccc1 (stereo not drawn)
hepatocyte CLint [3]: 31 µL/min/1e6 cells | microsomal CLint [4]: 123 µL/min/mg | IC50 [2]: 0.16 µM | inhibition at 100 µM [1]: 31% | solubility [5]: 20 µg/mL (≈ 55.2 µM)

COC(=O)N1CCCC1(Cc1ccccc1)C(=O)OCc1ccccc1 (stereo not drawn)
IC50 [2]: 0.4 µM

CC(=O)N1CCCC1(Cc1ccccc1)C(=O)OCCc1ccccc1 (stereo not drawn)
IC50 [2]: 10 µM

CC(=O)N1CCCC1(Cc1ccc(S(C)(=O)=O)cc1)C(=O)OCc1ccccc1 (stereo in doubt; 13)
bioavailability [6]: 18% | Cmax [7]: 457 ng/mL | hepatocyte CLint [3]: 12 µL/min/1e6 cells | inhibition at 50 µM (CYP3A4): < 30% | AUC [8]: 726 ng·h/mL | concentration at 5 min [9]: 6 µM | inhibition at 50 µM (CYP2D6): < 30% | inhibition at 50 µM (CYP2C19): < 30% | microsomal CLint [4]: 16 µL/min/mg | IC50 [2]: 1 µM | inhibition at 50 µM (CYP2C9): < 30% | half-life [10]: 18 min | clearance [11]: 26 mL/min/kg | Papp [12]: 31 ×10⁻⁶ cm/s | inhibition at 100 µM [1]: 35% | solubility [5]: 500 µg/mL (≈ 1200 µM)

CC(=O)N1CCCC1(Cc1ccc(S(C)(=O)=O)cc1)C(=O)OCc1ccccc1 (single isomer, unassigned; (+))
IC50 [2]: 0.4 µM

CC(=O)N1CCCC1(Cc1ccc(F)cc1)C(=O)OCc1ccccc1 (stereo not drawn)
IC50 [2]: 0.2 µM

CC(=O)N1CCCC1(Cc1ccc(F)cc1C(F)(F)F)C(=O)OCc1ccccc1 (stereo not drawn)
IC50 [2]: 4 µM

Source: ChEMBL document CHEMBL1156993, “Benzyl prolinate derivatives as novel selective KCC2 blockers” (Bioorg Med Chem Lett, 2010)
